Results on 16 molecules are retold here after ChEMBL document CHEMBL1139068, “Amino acid-based enantiomerically pure 3-substituted 1,4-benzodiazepin-2-ones: a new class of anti-ischemic agents” (2007).

The nature of assay [1]: Antiischemic activity in forebrain neurons assessed as necrotic and delayed apoptotic neuronal population at 100 uM after 20 mins. It counts as functional, Homo sapiens, Neuron. In a few lines:
(§1)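 Isolated forebrain neurons at 1×10^6 cells/100 µl pretreated with compound (100 µM) 20 min at 37 °C, then exposed to equal volume of H2O2 (300 µM) 1 h at 37 °C; untreated cells held 1 h 20 min. Cells washed twice in cold PBS, stained FITC-Annexin V/propidium iodide 15 min at room temperature in dark. 10,000 cells read by flow cytometry (ex 488 nm; em 530, 670 nm); quadrant percentages.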

Assay [2] is described as follows: Antiischemic activity in forebrain neurons assessed as necrotic neuronal population at 100 uM after 20 mins. It counts as functional, Homo sapiens, Neuron. In a few lines: as §1
A short description of assay [3]: Antiischemic activity in forebrain neurons assessed as viable cells at 100 uM after 20 mins. Particulars: Homo sapiens, Neuron, read-out: Activity. It counts as functional. In a few lines:
as §1

Assay [4] is described as follows: Antiischemic activity in forebrain neurons assessed as apoptotic neuronal population at 100 uM after 20 mins. In kind it is functional, Homo sapiens, Neuron. In a few lines:
as §1

`C[C@@H]1NCc2ccccc2NC1=O`: the Activity in assay [1] came out at 4.8%; in assay [2], 5.35%; in assay [4], 29.47%. The viability at 100 µM in assay [3] came out at 60.4%.

Turning to `COC(=O)C[C@@H]1NCc2ccccc2NC1=O`, the Activity in assay [1] is reported as 4.28%; in assay [2], 4.73%; in assay [4], 25.75%. The viability at 100 µM in assay [3] was 65.2%.

Consider `O=C1Nc2ccccc2CN[C@H]1Cc1ccc(OCc2ccccc2)cc1`, for which the results for the Activity in assay [1], in assay [2] and in assay [4] were 4.83%, 4.99% and 23.63%, respectively. Besides, the viability at 100 µM in assay [3] worked out at 66.5%.

As to `CSCC[C@@H]1NCc2ccccc2NC1=O`, the Activity is listed as 3.5% in assay [1], 4.73% in assay [2] and 9.08% in assay [4]. Further, in assay [3], the viability at 100 µM came out at 82.7%.

In the case of `O=C1Nc2ccccc2CN[C@H]1Cc1ccccc1`, the Activity in assay [1] is reported as 1.21%; in assay [2] it was 2.07%; in assay [4] it was 25.58%. For the same molecule, the viability at 100 µM in assay [3] was 70.1%.

Turning to `O=C1Nc2ccccc2CN[C@@H]1Cc1c[nH]c2ccccc12`, the Activity in assay [1] amounted to 3.47%; in assay [2], 0.5%; in assay [4], 21.06%. For the same molecule, in assay [3], the viability at 100 µM was determined as 75%.

Consider `CSCC[C@H]1NCc2ccccc2NC1=O`, for which the Activity came to 3.98% in assay [1], 0.52% in assay [2] and 16.96% in assay [4]. Besides, in assay [3], the viability at 100 µM worked out at 77.8%.

For the molecule `O=C1Nc2ccccc2CN2C[C@@H](O)C[C@@H]12`, the Activity came out at 3.08% in assay [1], 5.68% in assay [2] and 3.79% in assay [4]. The viability at 100 µM in assay [3] came out at 87.5%.

Regarding `O=C1Nc2ccccc2CN2CCC[C@@H]12`, the Activity in assay [1] worked out at 5.04%; in assay [2], 5.51%; in assay [4], 23.27%. In addition, the viability at 100 µM in assay [3] worked out at 66.2%.

As for `C[C@H]1NCc2ccccc2NC1=O`, the Activity in assay [1] is 3.2%; in assay [2], 0.98%; in assay [4], 26.85%. The viability at 100 µM in assay [3] was 69%.

For `O=C1Nc2ccccc2CN[C@H]1Cc1c[nH]c2ccccc12`, the Activity is 3.55% in assay [1], 4.33% in assay [2] and 30.86% in assay [4]. Also, in assay [3], the viability at 100 µM turned out to be 61.3%.

Regarding `O=C1Nc2ccccc2CN2C(=O)CC[C@@H]12`, the values for the Activity in assay [1], in assay [2] and in assay [4] were 3.75%, 5.56% and 24.62%, respectively. In assay [3], the viability at 100 µM was 66.1%.

Turning to `O=C1Nc2ccccc2CN[C@@H]1Cc1ccccc1`, the results for the Activity in assay [1], in assay [2] and in assay [4] were 0.68%, 0.68% and 17.26%, respectively. In addition, the viability at 100 µM in assay [3] stood at 79%.

`O=C1Nc2ccccc2CN2CCC[C@H]12`: the Activity is 3.1% in assay [1], 0.64% in assay [2] and 11.72% in assay [4]. Further, the viability at 100 µM in assay [3] came out at 84.5%.

Take `O=C1Nc2ccccc2CN[C@H]1CSCc1ccccc1`: the Activity in assay [1] is 4.58%; in assay [2] it was 5.05%; in assay [4], 26.01%. For the same molecule, the viability at 100 µM in assay [3] worked out at 64.4%.

With `NC(=O)CC[C@@H]1NCc2ccccc2NC1=O`, the Activity is recorded as 3.12% in assay [1], 4.75% in assay [2] and 24.93% in assay [4]. Moreover, the viability at 100 µM in assay [3] was 67.2%.
